Results reported in paper PMC4783179 (The Journal of comparative neurology, 2015).
Read-outs that look alike come from different tables or passages of the source. Marks after values point to notes of the source that are not given here.

How the values were obtained:
[1] = test system: all other human-cloned receptor subtypes tested; experiment: NIMH PDSP screening of the remaining panel; assay type: binding
D2 subtype = D2 subtype (Homo sapiens, UniProt P14416); experiment: NIMH PDSP binding affinity, human cloned receptor; conditions: read-out: Affinity, D2 subtype
Sequence of D2 subtype (P14416 whole entry): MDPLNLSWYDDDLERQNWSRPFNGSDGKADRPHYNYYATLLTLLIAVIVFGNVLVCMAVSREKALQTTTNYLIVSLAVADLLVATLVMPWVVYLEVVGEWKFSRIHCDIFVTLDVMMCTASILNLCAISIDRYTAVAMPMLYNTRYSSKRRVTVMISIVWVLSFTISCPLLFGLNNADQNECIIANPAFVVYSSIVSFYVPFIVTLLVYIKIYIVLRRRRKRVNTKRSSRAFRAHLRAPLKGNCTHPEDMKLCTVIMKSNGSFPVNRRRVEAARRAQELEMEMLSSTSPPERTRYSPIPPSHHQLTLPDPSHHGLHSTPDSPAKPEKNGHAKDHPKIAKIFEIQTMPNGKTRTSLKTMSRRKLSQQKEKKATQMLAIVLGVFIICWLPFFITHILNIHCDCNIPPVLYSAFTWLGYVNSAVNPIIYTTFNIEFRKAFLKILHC

5-HT1A receptors [2] = molecular target: T1, 5-HT1A receptors (Rattus norvegicus, UniProt P19327); conditions: 90 mins post-injection, cited from earlier work
T1 sequence (P19327 1-422): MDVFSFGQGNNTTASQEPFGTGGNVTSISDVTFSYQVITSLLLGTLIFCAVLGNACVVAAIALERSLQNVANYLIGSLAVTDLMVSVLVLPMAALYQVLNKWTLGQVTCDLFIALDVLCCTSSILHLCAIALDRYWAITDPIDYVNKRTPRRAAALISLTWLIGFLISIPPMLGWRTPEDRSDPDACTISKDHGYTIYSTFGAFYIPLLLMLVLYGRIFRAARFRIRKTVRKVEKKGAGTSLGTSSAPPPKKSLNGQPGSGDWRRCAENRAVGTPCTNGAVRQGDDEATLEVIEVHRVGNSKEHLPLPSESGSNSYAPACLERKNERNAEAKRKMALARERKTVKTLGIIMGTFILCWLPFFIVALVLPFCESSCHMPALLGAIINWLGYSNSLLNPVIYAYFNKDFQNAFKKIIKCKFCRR

5-HT1A receptors [3] = molecular target: T2, 5-HT1A receptors (Canis lupus familiaris, UniProt Q6XXX9); experiment: In vitro autoradiography of 18F-Mefway, beagle dog brain slices; assay type: binding
T2 sequence (Q6XXX9 1-423): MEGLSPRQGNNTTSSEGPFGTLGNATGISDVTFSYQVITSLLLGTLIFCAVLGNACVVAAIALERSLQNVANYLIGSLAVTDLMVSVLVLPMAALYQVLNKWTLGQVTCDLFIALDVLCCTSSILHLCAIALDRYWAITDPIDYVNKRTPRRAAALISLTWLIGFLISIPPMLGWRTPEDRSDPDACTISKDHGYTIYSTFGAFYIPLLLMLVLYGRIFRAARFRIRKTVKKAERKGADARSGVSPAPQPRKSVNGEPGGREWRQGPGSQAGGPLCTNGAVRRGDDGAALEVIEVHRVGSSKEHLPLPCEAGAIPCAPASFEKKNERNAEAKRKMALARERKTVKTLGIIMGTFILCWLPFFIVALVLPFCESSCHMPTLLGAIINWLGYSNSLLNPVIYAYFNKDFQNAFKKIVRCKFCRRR
Outline: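 Dog tissue: unfixed beagle brain (4.5–15.4 yr), stored at −80 °C, cut as 10 µm hemi-coronal slices with hippocampus and cortex. Human tissue: postmortem hippocampus (PMI 3.8–5.8 h), cut at 7 µm. Slices preincubated in 50 mM Tris-HCl pH 7.4 for 10 min at room temperature, then incubated with 37–185 kBq/mL tracer at 37 °C for 1 h. […] Two 1-min ice-cold buffer washes, then 24 h phosphor-screen exposure. Binding read as DLU/mm².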

[4] = molecular target: serotonin 5-HT1A receptors; conditions: rat brain homogenates labeled with 3H-WAY 100635; ref Saigal et al., 2013; cited from earlier work
5-HT1A receptors [5] = molecular target: T3, 5-HT1A receptors (Homo sapiens, UniProt P08908); conditions: ref Hillmer et al., 2014, cited from earlier work; for HP/CB PET ratio / Brain Uptake: human; for HP/CB PET ratio: 90 mins post-injection; for Brain Uptake: initial, 1–2 min post-injection
T3 sequence (P08908 1-422): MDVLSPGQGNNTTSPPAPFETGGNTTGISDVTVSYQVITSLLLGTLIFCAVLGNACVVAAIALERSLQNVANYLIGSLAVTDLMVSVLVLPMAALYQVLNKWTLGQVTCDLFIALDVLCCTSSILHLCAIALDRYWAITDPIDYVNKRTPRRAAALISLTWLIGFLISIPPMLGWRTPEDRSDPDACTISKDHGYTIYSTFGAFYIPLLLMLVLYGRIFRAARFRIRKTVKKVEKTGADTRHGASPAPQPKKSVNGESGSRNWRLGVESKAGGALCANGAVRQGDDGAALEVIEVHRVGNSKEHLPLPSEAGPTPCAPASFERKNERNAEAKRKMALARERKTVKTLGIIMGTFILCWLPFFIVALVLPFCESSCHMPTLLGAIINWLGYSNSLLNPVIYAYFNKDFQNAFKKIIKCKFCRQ

5-HT1A receptors [6] = molecular target: T4, 5-HT1A receptors (Mus musculus, UniProt Q64264); conditions: cited from earlier work; for Brain Uptake: initial, 1–2 min post-injection
T4 sequence (Q64264 1-421): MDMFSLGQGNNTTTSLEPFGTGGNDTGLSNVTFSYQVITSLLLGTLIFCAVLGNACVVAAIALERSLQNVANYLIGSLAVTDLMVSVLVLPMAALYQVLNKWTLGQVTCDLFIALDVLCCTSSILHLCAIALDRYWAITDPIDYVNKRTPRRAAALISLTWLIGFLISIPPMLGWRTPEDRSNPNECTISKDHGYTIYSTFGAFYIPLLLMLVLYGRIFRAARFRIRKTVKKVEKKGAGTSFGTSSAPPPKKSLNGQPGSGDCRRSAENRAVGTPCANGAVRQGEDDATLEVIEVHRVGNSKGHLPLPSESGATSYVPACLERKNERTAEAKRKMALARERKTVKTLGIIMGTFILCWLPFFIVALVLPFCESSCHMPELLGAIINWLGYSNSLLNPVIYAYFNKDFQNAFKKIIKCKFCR

[7] = rhesus monkey; ref Wooten et al., 2013; cited from earlier work
5-HT1A receptors [8] = molecular target: T4, 5-HT1A receptors; experiment: In vitro autoradiography of 18F-Mefway, mouse brain slices; assay type: binding
Outline: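 Horizontal 10 µm slices covering hippocampus, frontal cortex, dorsal raphe and cerebellum. Sources: frozen brains of male BALB/c mice (25 g) or male Sprague-Dawley rats (250–300 g). Preincubated in 50 mM Tris-HCl pH 7.4 for 10 min at room temperature, then 37–185 kBq/mL tracer at 37 °C for 1 h. […] Washed, then phosphor screen for 24 h. Regional DLU/mm² expressed as ratios to cerebellum as reference.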

[9] = ref Saigal et al., 2013, listed as 18F-Mefway
[10] = dog brain cortex, relative to layers I and II

SMILES: COc1ccccc1N1CCN(CCN(C(=O)C2CCC(CF)CC2)c2ccccn2)CC1 (centres unmarked) [Mefway]
- Affinity, other adrenergic receptor subtypes ([1]; adrenergic subtypes other than α1A and α1D): poor affinities
- Affinity, all other receptor subtypes tested in section 2.3 ([1]; at 10 μM concentration, significant = > 50% inhibition): did not exhibit significant affinity
- Affinity, other serotonin receptor subtypes ([1]; serotonin subtypes other than 5-HT1A, 5-HT7, 5-HT2B): did not show significant affinities
- Ki (D2 subtype): 188 nM
- HP/CB PET ratio (5-HT1A receptors [2]; [9]): 10
- HP/CB PET ratio (5-HT1A receptors [2]; ref Saigal et al., 2013): 10 ^g
- Level of binding in cortical layers I and II (5-HT1A receptors [3]; dog brain cortex, relative to highest layer): 100%
- Level of binding in cortical layers III and IV (5-HT1A receptors [3]; [10]): 31%
- Level of binding in cortical layers V and VI (5-HT1A receptors [3]; [10]): 36%
- Ratio of hippocampus to white matter, autoradiography (5-HT1A receptors [3]; dog brain, same brain slice): > 50
- Binding displaced in hippocampus and cortex (5-HT1A receptors [3]; in the presence of 10 μM of WAY-100635, dog (all the species)): > 95%
- Binding affinity, Ki, 5-HT1A, rat brain homogenates [4]: subnanomolar affinity
- Adverse or pharmacologic effects in human subjects (5-HT1A receptors [5]; approximately 185 MBq bolus, 6 subjects): no adverse or clinically detectable pharmacologic effects
- Binding potential HP, BPND (5-HT1A receptors [5]; human hippocampus): 2.7 ^i
- HP/CB PET ratio (5-HT1A receptors [5]): 4 ^i
- HP/CB PET ratio (5-HT1A receptors [5]; listed as 18F-Mefway): 4
- Brain Uptake (5-HT1A receptors [5]): 0.002 ^e %ID/cc
- Brain Uptake (5-HT1A receptors [5]; listed as 18F-Mefway): 0.002 %ID/cc
- HP/CB PET ratio (5-HT1A receptors [6]; 90 mins post-injection, may be underestimated, ref Saigal et al., 2013): 3 ^g
- Brain Uptake (5-HT1A receptors [6]; [9]): 5 %ID/cc
- Brain Uptake (5-HT1A receptors [6]; ref Saigal et al., 2013): 5 ^g %ID/cc
- Free Fraction in plasma [7]: 15% ^j
- Binding displaced in hippocampus and cortex (5-HT1A receptors [8]; in the presence of 10 μM of WAY-100635, mouse (all the species)): > 95%
- Ratio in cortical regions, autoradiography (5-HT1A receptors [8]; mice): > 10
- Ratio of hippocampus to cerebellum, autoradiography (5-HT1A receptors [8]; mice, brain slices incubated for one hr): 25
- Ratio of raphe to cerebellum, autoradiography (5-HT1A receptors [8]; mice, horizontal sections): 22
